Drawing on ChEMBL document CHEMBL3763095, “Naphtho[1',2':4,5]imidazo[1,2-a]pyridine-5,6-diones: Synthesis, enzymatic reduction and cytotoxic activity” (Bioorg Med Chem Lett, 2016), this text covers kcat/Km for one protein.

Common to all, as to set-up: species or system Homo sapiens
Substrate in data set [1]: Cc1ccc2nc3c(n2c1)C(=O)C(=O)c1ccccc1-3
Description: (§1) Activity of NADPH:cytochrome P-450R (unknown origin) assessed as NADPH oxidation by spectrophotometric analysis. In a few lines:
(§2)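 Initial rates of enzymatic reduction measured at varied compound concentrations with NADPH fixed at 150 µM. Reactivity expressed as apparent second-order k_cat/K_m, taken as the efficiency of reduction by the reduced free enzyme (ping-pong scheme).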

Substrate in data set [2]: O=C1C(=O)c2c(nc3ccc(Br)cn23)-c2ccccc21
Described as §1. In a few lines:
as §2

Substrate in data set [3]: Cc1ccn2c3c(nc2c1)-c1ccccc1C(=O)C3=O
The data set is described as §1. In a few lines:
as §2

Substrate in data set [4]: O=C1C(=O)c2c(nc3ncccn23)-c2ccccc21
Described as §1. In a few lines: as §2

Substrate in data set [5]: O=C1C(=O)c2c(nc3ccc(C(F)(F)F)cn23)-c2ccccc21
The description is as §1. In a few lines: as §2

Substrate in data set [6]: COc1ccc2nc3c(n2c1)C(=O)C(=O)c1ccccc1-3
Described as §1. In a few lines:
as §2

Substrate in data set [7]: O=C1C(=O)c2c(nc3ccccn23)-c2ccc([N+](=O)[O-])cc21
The data set is described as §1. In a few lines: as §2

Substrate in data set [8]: O=C1C(=O)c2c(nc3ccc(Cl)cn23)-c2ccccc21
The data set is described as §1. In a few lines: as §2

Substrate in data set [9]: Cc1cccn2c3c(nc12)-c1ccccc1C(=O)C3=O
The data set is described as §1. In a few lines:
as §2

Substrate in data set [10]: O=C1C(=O)c2c(nc3ccc(F)cn23)-c2ccccc21
The data set is described as §1. In a few lines: as §2

Substrate in data set [11]: O=C1C(=O)c2c(nc3ccccn23)-c2ccccc21
The data set is described as §1. In a few lines:
as §2

Substrate in data set [12]: O=C1C(=O)c2c(nc3ccc4ccccc4n23)-c2ccccc21
Described as §1. In a few lines: as §2

Substrate in data set [13]: O=C1C(=O)c2c(nc3ccc([N+](=O)[O-])cn23)-c2ccccc21
Described as §1. In a few lines: as §2

B1: NADPH--cytochrome P450 reductase (Homo sapiens) (protein)
chain: MGDSHVDTSSTVSEAVAEEVSLFSMTDMILFSLIVGLLTYWFLFRKKKEEVPEFTKIQTLTSSVRESSFVEKMKKTGRNIIVFYGSQTGTAEEFANRLSKDAHRYGMRGMSADPEEYDLADLSSLPEIDNALVVFCMATYGEGDPTDNAQDFYDWLQETDVDLSGVKFAVFGLGNKTYEHFNAMGKYVDKRLEQLGAQRIFELGLGDDDGNLEEDFITWREQFWPAVCEHFGVEATGEESSIRQYELVVHTDIDAAKVYMGEMGRLKSYENQKPPFDAKNPFLAAVTTNRKLNQGTERHLMHLELDISDSKIRYESGDHVAVYPANDSALVNQLGKILGADLDVVMSLNNLDEESNKKHPFPCPTSYRTALTYYLDITNPPRTNVLYELAQYASEPSEQELLRKMASSSGEGKELYLSWVVEARRHILAILQDCPSLRPPIDHLCELLPRLQARYYSIASSSKVHPNSVHICAVVVEYETKAGRINKGVATNWLRAKEPAGENGGRALVPMFVRKSQFRLPFKATTPVIMVGPGTGVAPFIGFIQERAWLRQQGKEVGETLLYYGCRRSDEDYLYREELAQFHRDGALTQLNVAFSREQSHKVYVQHLLKQDREHLWKLIEGGAHIYVCGDARNMARDVQNTFYDIVAELGAMEHAQAVDYIKKLMTKGRYSLDVWS
For B1, the kcat/Km in [1] worked out at 8.9e+06 M⁻¹ s⁻¹; in data set [2], 3.7e+07 M⁻¹ s⁻¹; in [3] it was 1.4e+07 M⁻¹ s⁻¹; in data set [4], 3.4e+07 M⁻¹ s⁻¹; in data set [5] it was 3.5e+07 M⁻¹ s⁻¹; in data set [6] it was 2.9e+07 M⁻¹ s⁻¹. Also, the kcat/Km in data set [7] stood at 7.2e+07 M⁻¹ s⁻¹; in [8], 5.4e+07 M⁻¹ s⁻¹; in data set [9], 1.3e+07 M⁻¹ s⁻¹; in data set [10], 2.4e+07 M⁻¹ s⁻¹; in [11], 3.1e+07 M⁻¹ s⁻¹; in data set [12], 5.6e+06 M⁻¹ s⁻¹. The kcat/Km in data set [13] worked out at 5.9e+07 M⁻¹ s⁻¹.
